# Published values gathered from unrelated publications.
# Compare with care: the assays were run in different laboratories.
# DYRK3: Dual specificity tyrosine-phosphorylation-regulated kinase 3 (DYRK3, Homo sapiens, UniProt O43781)
# BRDT BD1: Bromodomain testis-specific protein, BD1 (BRDT, Homo sapiens, UniProt Q58F21)
# PTGS2: Prostaglandin G/H synthase 2 (PTGS2, Homo sapiens, UniProt P35354)
SMILES,target,assay,conditions,endpoint,value
O=C(O)c1ccc2c(c1)nc(NCCc1ccccc1)c1ccncc12,DYRK3,"enzyme activity, inhibitor, radiometric",1 µM,remaining activity,3%
Oc1ccc(-c2nc(-c3ccncc3)c(-c3ccc(F)cc3)[nH]2)cc1,"Transcription intermediary factor 1-beta (TRIM28, Homo sapiens, UniProt Q13263)","thermal stability, DSF",10 µM,ΔTm,-0.03 °C
Cc1cc2c(cc1N1C(=O)c3cccc4c(Cl)ccc(c34)C1=O)n(C)c(=O)n2C,BRDT BD1,"thermal stability, DSF",10 µM,ΔTm,-1 °C
O=c1cc(-c2ccc(O)cc2)oc2cc(O)cc(O)c12,PTGS2,"enzyme activity, inhibitor",0.98 µg/mL,inhibition,28.2%
Cc1cnc(Nc2ccc(OCCN3CCCC3)cc2)nc1Nc1cccc(S(=O)(=O)NC(C)(C)C)c1,"CREB-binding protein (CREBBP, Homo sapiens, UniProt Q92793)","thermal stability, DSF",10 µM,ΔTm,2.06 °C
O=C(O)c1ccc(O)cc1,PTGS2,"enzyme activity, inhibitor",15.63 µg/mL,inhibition,100%
O=C(O)c1ccc2c(c1)nc(Nc1cccc(F)c1)c1ncncc12,"Homeodomain-interacting protein kinase 2 (HIPK2, Homo sapiens, UniProt Q9H2X6)","enzyme activity, inhibitor, radiometric",1 µM,remaining activity,-1%
NS(=O)(=O)c1ccc(Nc2nc(-c3ccc(F)cc3)c3ccccc3n2)cc1,BRDT BD1,"binding, competition with immobilised ligand",1 µM,remaining binding,6%
COc1ccc(-c2cc(=O)c3c(O)cc(O[C@@H]4O[C@H](CO)[C@@H](O)[C@H](O)[C@H]4O)cc3o2)cc1O,PTGS2,"enzyme activity, inhibitor",3.9 µg/mL,inhibition,100%
O=C(O)c1ccc2c(c1)nc(Nc1cccc(F)c1)c1ccncc12,DYRK3,"enzyme activity, inhibitor, radiometric",1 µM,remaining activity,0%
